Most compounds without a hit are left out; they make up all but 2.9% or so of the library.
SIRT5 inh – SIRT5 desuccinylase inhibitors, primary screen, biochemical, fluorescence imaging, single point, set 5. NAD-dependent protein deacylase sirtuin-5, mitochondrial (Homo sapiens), Q9NXA8. actives 1.1% (n = 330,000). inhibition, % at 15 µM. Purified SirT5, succinyl-peptide AMC, trypsin-coupled fluorescence; in the data active = inhibition above about 15%
ERAP1 inh – human ERAP1 aminopeptidase inhibitors, primary screen, biochemical, single point, plate reader; Endoplasmic reticulum aminopeptidase 1 (Homo sapiens), Q9NZ08; recombinant ERAP1, Leu-AMC fluorescence, 60 min; inhibition, % at 10.7 µM; actives 0.15% (n = 340,000);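 active = mean replicate inhibition of at least 30%, or all replicates individually reaching that 30% level; inactive = mean below 30% and not every replicate reaching it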;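 also: 0% = neutral control wells and 100% = L-leucinethiol positive control wells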
Target sequence (Q9NZ08 whole entry, looked up): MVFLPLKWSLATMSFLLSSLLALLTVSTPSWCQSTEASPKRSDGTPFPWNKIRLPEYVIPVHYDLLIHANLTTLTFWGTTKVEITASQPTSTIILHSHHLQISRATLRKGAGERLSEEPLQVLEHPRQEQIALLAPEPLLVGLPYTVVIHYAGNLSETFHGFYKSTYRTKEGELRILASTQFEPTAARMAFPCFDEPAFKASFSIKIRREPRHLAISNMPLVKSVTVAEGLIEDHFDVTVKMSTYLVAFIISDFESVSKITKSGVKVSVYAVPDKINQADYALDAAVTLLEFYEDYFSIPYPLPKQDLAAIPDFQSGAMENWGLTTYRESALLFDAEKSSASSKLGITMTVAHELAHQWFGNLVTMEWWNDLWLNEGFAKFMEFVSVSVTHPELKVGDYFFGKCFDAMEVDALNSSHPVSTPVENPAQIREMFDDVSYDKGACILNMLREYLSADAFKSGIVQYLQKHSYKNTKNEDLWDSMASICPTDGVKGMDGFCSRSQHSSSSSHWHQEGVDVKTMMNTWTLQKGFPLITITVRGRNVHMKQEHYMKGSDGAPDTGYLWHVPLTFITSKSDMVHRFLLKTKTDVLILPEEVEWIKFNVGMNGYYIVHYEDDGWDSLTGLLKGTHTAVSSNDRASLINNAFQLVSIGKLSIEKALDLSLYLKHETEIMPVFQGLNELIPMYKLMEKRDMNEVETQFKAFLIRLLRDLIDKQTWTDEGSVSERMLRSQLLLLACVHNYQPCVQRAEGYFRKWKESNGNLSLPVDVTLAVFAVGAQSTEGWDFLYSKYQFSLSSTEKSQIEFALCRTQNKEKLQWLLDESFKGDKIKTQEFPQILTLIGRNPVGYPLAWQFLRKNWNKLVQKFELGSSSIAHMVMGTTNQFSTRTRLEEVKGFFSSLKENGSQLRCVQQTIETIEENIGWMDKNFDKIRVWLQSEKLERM
CAL PDZ FP-1 – untagged CAL PDZ binding inhibitors, primary screen, biochemical, fluorescence polarization, HTS | purified CAL PDZ, TMR-peptide fluorescence polarization, 1 h | Golgi-associated PDZ and coiled-coil motif-containing protein (Homo sapiens), Q9HD26 | actives 0.92% (n = 300,000) | inhibition, % at 24.9 µM;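 active = mean inhibition of at least 30% with at least half of replicates also reaching 30%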;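 also: 0% = DMSO neutral control and 100% = excess unlabeled competitor peptide PRC23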
DENV2 CPE rescue – inhibitors of DENV2 cytopathic effect, primary screen, cell-based, plate reader, single concentration; DENV2-infected cells, cytopathic effect rescue; CPE inhibition, % at 9.99 µM; actives 1.7% (n = 350,000); in the data active = CPE inhibition above about 20%, passing the limit was not always enough; tested in BHK-21 cells;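 also: 0% = median of neutral control wells and 100% = median of positive control wells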
S100A4 MyoIIA – inhibitors of S100A4-myosin IIA peptide binding, primary screen, biochemical, fluorescence polarization, TAMRA-MyoIIA peptide | inhibition, % at 10.7 µM | AID 652163, 2013 | Protein S100-A4 (Homo sapiens), P26447 | actives 0.14% (n = 360,000);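 active = mean inhibition of at least 70% across replicates, with every replicate also reaching that level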
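Test system: S100A4 monomer protein; Medium: HEPES pH 7.2 with CaCl2, KCl, NaCl, DTT, Triton; Probe or stimulus: TAMRA-labelled myosin IIA heavy-chain peptide probe, 5 nM; Doses: one dose per compound; Times: polarization read 5 min after assay mix addition, stable 5–60 min; Benchmarks: neutral control DMSO, positive control TFP.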
CAL PDZ FP-2 – CAL PDZ peptide-binding inhibitors, primary screen, biochemical, fluorescence polarization, Cer-tagged CAL PDZ, HTS | Golgi-associated PDZ and coiled-coil motif-containing protein (Homo sapiens), Q9HD26 | AID 504414, 2011 | purified CAL PDZ, TMR-peptide fluorescence polarization, 1 h | actives 0.02% (n = 330,000) | inhibition, % at 20 µM;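 active = highest replicate inhibition of at least 40%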;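 also: plate controls were DMSO neutral control wells for no effect and unlabeled competitor peptide control wells for full effect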
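Read-out basis: mP drop reported as inhibition | Assay system: Tagged CAL PDZ protein CerCALP, purified | Benchmarks: Unlabelled peptide for full inhibition, DMSO wells as neutral | Schedule: 1 h incubation at room temperature before polarization reading | Buffer or medium: Sodium phosphate/NaCl buffer pH 7.4 with TCEP, IgG, Thesit | Doses: Single point, 20 µM | Measured by: Fluorescence polarization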
* hit, by the source's call; ? = inconclusive; / = no result given.

SMILES | SIRT5 inh | ERAP1 inh | CAL PDZ FP-1 | DENV2 CPE rescue | S100A4 MyoIIA | CAL PDZ FP-2
N#Cc1cc2cc3c(cc2nc1Cl)OCCO3 | -6.0 | -3.0 | / | 40.7* | -1.9 | /
CCC(=O)N(C)C[C@@H]1Oc2cc(C#Cc3ccccc3)ccc2S(=O)(=O)N([C@@H](C)CO)C[C@H]1C | 4.3 | 1.1 | / | -1.7 | 5.1 | /
Brc1ccc(-c2noc(CCc3ccccc3)n2)o1 | -4.0 | -0.8 | / | 56.2* | 5.4 | -0.9
O=C(O)c1ccccc1Sc1ncnc2sc3c(c12)CCC3 | 0.6 | 7.3 | 64.8* | -3.5 | 3.9 | /
CCCN(CCC)CCCNC(=O)c1cc2c(=O)[nH]c3ccccc3c2n1C | -2.6 | 3.1 | -4.6 | 28.6* | 4.1 | -2.4
COCCNC(=O)C[C@@H]1CC[C@H](NC(=O)NC2CCCCC2)[C@@H](CO)O1 | -6.1 | -0.1 | / | -3.8 | -15.0 | /
Cc1cc(Cn2nc(C(=O)NCC3CC3)cc2-c2ccccc2)on1 | -2.5 | -8.2 | -7.4 | 21.6* | 0.2 | -1.4
CCc1c(C)c(C#N)c2nc3ccccc3n2c1NCC1CCCO1 (centres undefined) | / | / | 31.5* | / | / | 0.2
C[C@@H](NC(=O)C[C@H]1C[C@@H]2c3cc(NS(C)(=O)=O)ccc3O[C@@H]2[C@H](CO)O1)c1ccccc1 | -4.6 | 1.9 | / | 5.0 | -0.1 | /
Cc1noc(C)c1S(=O)(=O)Nc1ccc2c(c1)C(=O)N([C@H](C)CO)C[C@@H](C)[C@H](CN(C)C(=O)Nc1ccc(F)cc1)OCCCC[C@H](C)O2 | 3.6 | -1.6 | / | -6.7 | -16.8 | /
C[C@H]1CN([C@@H](C)CO)S(=O)(=O)c2ccc(/C=C/c3ccccc3)cc2O[C@@H]1CN(C)Cc1ccccc1 | 21.6* | -0.2 | / | 4.9 | 5.0 | /
Cc1ccc(NC(=O)COc2cccc(/C=C3\SC(=S)N(CCC(=O)O)C3=O)c2)cc1Cl | 26.8* | 2.6 | -5.5 | -3.1 | 3.5 | -1.7
Cc1noc(C)c1NC(=O)Nc1ccc2c(c1)C(=O)N([C@H](C)CO)C[C@@H](C)[C@@H](CN(C)Cc1ccc(C(F)(F)F)cc1)OCCCC[C@@H](C)O2 | 12.3 | -29.8 | / | 4.5 | 2.7 | /
COc1ccc(NC(=O)Nc2ccc3c(c2)CC(=O)N([C@@H](C)CO)C[C@@H](C)[C@@H](CN(C)C(=O)NC2CCCCC2)O3)cc1 | -1.3 | 2.6 | / | 3.6 | 2.9 | /
CN(C)CCCNC(=O)[C@@H]1[C@@H](CO)[C@@H]2Cn3c(ccc(-c4ccc(F)cc4)c3=O)[C@H]1N2C | -5.0 | 3.2 | / | -1.9 | 4.6 | /
Cc1noc(C)c1S(=O)(=O)N(C)C[C@@H]1Oc2ccc(NS(=O)(=O)c3ccccc3)cc2C(=O)N([C@@H](C)CO)C[C@@H]1C | -4.4 | / | / | -11.5 | / | /
C[C@@H]1CCCCO[C@@H](CN(C)C)[C@H](C)CN([C@@H](C)CO)C(=O)c2cc(NC(=O)Nc3cccc4ccccc34)ccc2O1 | -0.3 | 0.0 | / | ? | -2.2 | /
CCCCCCCCCCCCOC1OC(CO)C(O)C(O)C1NC(C)=O (centres undefined) | / | 3.1 | 2.4 | 23.3* | -3.6 | -1.8
C[C@@H]1CN([C@H](C)CO)C(=O)Cc2cc(NS(=O)(=O)c3cn(C)cn3)ccc2O[C@@H]1CN(C)Cc1ccc(C(=O)O)cc1 | -2.0 | -1.0 | / | -2.4 | -6.6 | /
COc1cc(OC)cc(-c2c(C#Cc3ccsc3)c3cc(-c4cc(OC)c(OC)c(OC)c4)ccc3n2C)c1 | / | 0.3 | -0.4 | 37.9* | -3.8 | -0.8
C[C@H](CO)N1C[C@H](C)[C@H](CN(C)C(=O)NC2CCCC2)Oc2cc(/C=C/c3ccccc3)ccc2S1(=O)=O | 16.2* | 0.5 | / | -2.8 | -4.5 | /
C[C@@H]1CCCCO[C@H](CN(C)C(=O)CCC(F)(F)F)[C@H](C)CN([C@H](C)CO)C(=O)c2cc(NC(=O)CCC(F)(F)F)ccc2O1 | -1.4 | -3.6 | / | 0.6 | 1.5 | /
CCCC#Cc1ccc(CC[C@H]2O[C@H]3CC[C@@H](CO)O[C@H]3C[C@H]2n2cc(C(C)(C)O)nn2)cc1 | / | 0.2 | / | -7.3 | -15.5 | /

Bioassay records from PubChem BioAssay.
